Consider four compounds from publication PMC5503496 (Drug Design, Development and Therapy, 2017).

“Also recorded” adds a separate entry of the source.

The target in one assay is mushroom tyrosinase (Agaricus bisporus, UniProt C7FF04). The assay can be described thus: Kinetic analysis of the inhibition of tyrosinase. The assay is classed as biochemical. The conditions noted are these: Lineweaver-Burk plots, L-DOPA.
The subject of assay [1] is pigmentation of zebrafish. The assay can be described thus: In vivo depigmentation assay in zebrafish. On the set-up: species or system zebrafish (Danio rerio). The conditions noted are these: zebrafish embryos, 50 µM, 9 to 72 hpf. The method in brief:
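Synchronized embryos from wild-type adults (kept at 28.5°C, 14 h light/10 h dark) were placed 2–3 per well in E3 medium (NaCl 5 mM, KCl 0.17 mM, CaCl2 0.33 mM, MgSO4 0.33 mM). […] Dechorionated embryos were anesthetized with MS-222, mounted in 1% methyl cellulose and photographed by stereomicroscope. Pigmentation was quantified by pixel measurement.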

Assay [2] concerns melanin contents in zebrafish embryos. Description: Determination of melanin contents in zebrafish. The assay is classed as in vivo, zebrafish (Danio rerio). The note with it: 50 µM, 72 hpf.

mushroom tyrosinase, sequence (C7FF04 1-392 limits assumed): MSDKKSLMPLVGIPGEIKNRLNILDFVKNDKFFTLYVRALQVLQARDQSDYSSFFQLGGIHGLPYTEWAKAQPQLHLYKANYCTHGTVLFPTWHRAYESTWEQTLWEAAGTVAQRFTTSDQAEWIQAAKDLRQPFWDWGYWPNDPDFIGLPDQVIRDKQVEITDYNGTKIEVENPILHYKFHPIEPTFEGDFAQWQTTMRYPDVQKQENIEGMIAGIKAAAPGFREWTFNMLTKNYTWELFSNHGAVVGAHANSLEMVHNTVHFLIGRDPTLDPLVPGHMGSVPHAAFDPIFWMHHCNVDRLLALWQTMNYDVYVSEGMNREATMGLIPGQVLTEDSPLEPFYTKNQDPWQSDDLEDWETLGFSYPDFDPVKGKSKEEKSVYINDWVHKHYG

As to `Cc1ccc(C(C)C)cc1NC(=O)COC(=O)c1ccc(O)cc1O` [4c, 2-[2-methyl-5-(propan-2-yl)anilino]-2-oxoethyl 2,4-dihydroxybenzoate], the Inhibition type result at mushroom tyrosinase is “non-competitive inhibition; also recorded: non-competitively”.
On to `Cc1ccc(C(C)C)cc1NC(=O)COC(=O)/C=C/c1ccccc1` [6a, 2-[2-methyl-5-(propan-2-yl)anilino]-2-oxoethyl (2E)-3-phenylprop-2-enoate], for which the Inhibition type entry at mushroom tyrosinase is recorded as “mixed-type inhibition”.
In the case of `Cc1ccc(C(C)C)cc1NC(=O)COC(=O)/C=C/c1ccccc1O` [6b, 2-[2-methyl-5-(propan-2-yl)anilino]-2-oxoethyl (2E)-3-(2-hydroxyphenyl)prop-2-enoate], the Inhibition type result on mushroom tyrosinase is listed as “mixed-type inhibition”.
Regarding `O=c1cc(CO)occ1O` [Kojic acid], in assay [1], the “pigmentation level (decreased to)” value was determined as 24.2%. Also, the melanin contents result in assay [2] is on record as “only slightly reduced the melanin contents”.
